Measured values as given in ChEMBL document CHEMBL1136911, “6,7-Dihydro-5H-pyrrolo[1,2-a] imidazoles as potent and selective alpha1A adrenoceptor partial agonists” (Bioorg Med Chem Lett, 2009).
pEC50, pKi: −log10 of the molar value.

Assays:
[1] = biological target: T1, Alpha-1A adrenergic receptor (Homo sapiens, UniProt P35348); assay: Agonist activity at human adrenergic alpha1A receptor expressed in CHO cells assessed as calcium mobilization by FLIPR; type: functional, cell-based
T1 sequence (P35348 whole entry): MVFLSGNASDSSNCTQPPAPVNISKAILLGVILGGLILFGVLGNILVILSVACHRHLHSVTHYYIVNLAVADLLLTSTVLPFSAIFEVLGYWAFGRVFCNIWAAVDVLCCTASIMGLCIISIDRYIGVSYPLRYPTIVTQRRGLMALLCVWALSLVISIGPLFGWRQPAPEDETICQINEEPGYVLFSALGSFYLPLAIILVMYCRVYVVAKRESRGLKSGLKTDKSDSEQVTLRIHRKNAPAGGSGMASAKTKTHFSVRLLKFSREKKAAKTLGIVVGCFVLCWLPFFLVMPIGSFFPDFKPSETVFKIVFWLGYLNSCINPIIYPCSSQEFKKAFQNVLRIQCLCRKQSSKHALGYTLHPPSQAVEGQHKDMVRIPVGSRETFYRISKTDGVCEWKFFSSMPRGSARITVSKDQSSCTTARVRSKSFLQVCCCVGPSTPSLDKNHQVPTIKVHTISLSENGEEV

[2] = biological target: T2, Alpha-2A adrenergic receptor (Homo sapiens, UniProt P08913); assay: Inhibition of adrenergic alpha2A receptor
T2 sequence (P08913 whole entry): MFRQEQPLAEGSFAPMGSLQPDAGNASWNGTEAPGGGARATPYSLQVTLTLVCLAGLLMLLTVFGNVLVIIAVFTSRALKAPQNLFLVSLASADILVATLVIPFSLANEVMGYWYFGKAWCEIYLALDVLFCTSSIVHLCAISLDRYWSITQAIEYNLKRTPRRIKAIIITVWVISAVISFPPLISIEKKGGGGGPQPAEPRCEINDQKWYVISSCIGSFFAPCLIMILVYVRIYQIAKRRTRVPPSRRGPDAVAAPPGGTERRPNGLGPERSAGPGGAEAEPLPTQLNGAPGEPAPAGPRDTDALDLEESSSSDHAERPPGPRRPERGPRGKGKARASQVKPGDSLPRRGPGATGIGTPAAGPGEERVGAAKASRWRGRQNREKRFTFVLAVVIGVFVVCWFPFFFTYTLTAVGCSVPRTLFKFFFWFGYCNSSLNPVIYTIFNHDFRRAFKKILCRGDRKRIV

[3] = biological target: CYP2C9 (Homo sapiens, UniProt P11712); assay: Inhibition of CYP2C9 at 3 uM; type: ADME
[4] = Apparent permeability from apical to basolateral side of MDCK cells expressing MDR1; type: ADME, cell-based, Canis lupus familiaris; settings: dog, MDCK-MDR1
Outline: (§1)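 MDCK cells expressing P-glycoprotein (mdr-1); transcellular flux measured at 10 µM substrate in the apical-to-basolateral and basolateral-to-apical directions, reported as Papp ×10^-6 cm s^-1.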

[5] = biological target: T3, Alpha-1B adrenergic receptor (Homo sapiens, UniProt P35368); assay: Agonist activity at human adrenergic Alpha-1B receptor expressed in CHO cells assessed as calcium mobilization by FLIPR; type: functional, cell-based
T3 sequence (P35368 whole entry): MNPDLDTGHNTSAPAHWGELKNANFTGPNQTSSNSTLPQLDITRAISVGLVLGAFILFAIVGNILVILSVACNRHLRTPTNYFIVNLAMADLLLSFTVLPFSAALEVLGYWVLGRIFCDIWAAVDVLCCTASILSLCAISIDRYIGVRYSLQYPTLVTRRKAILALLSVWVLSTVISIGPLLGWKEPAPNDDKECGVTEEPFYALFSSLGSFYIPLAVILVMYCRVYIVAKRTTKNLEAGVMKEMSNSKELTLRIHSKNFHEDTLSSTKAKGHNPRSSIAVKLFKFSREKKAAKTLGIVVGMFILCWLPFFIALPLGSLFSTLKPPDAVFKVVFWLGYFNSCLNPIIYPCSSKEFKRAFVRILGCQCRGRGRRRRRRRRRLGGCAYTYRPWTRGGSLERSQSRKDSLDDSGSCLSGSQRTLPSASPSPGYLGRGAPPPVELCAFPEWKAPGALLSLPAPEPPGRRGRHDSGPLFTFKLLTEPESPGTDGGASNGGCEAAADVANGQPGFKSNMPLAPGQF
Outline: (§2)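 Human alpha1B (clone 11) or alpha1D (clone 23) receptor stably expressed in Chinese hamster ovary cells; receptor activation read as Gq-coupled calcium mobilisation with a calcium-sensitive fluorescent dye on FLIPR. Eleven-point concentration-response curves; Emax given as percent of the response to 10 µM phenylephrine. Values are geometric means of at least two experiments.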

[6] = biological target: T4, CYP1A2 (Homo sapiens, UniProt P05177); assay: Inhibition of CYP1A2 at 3 uM; type: ADME
T4 sequence (P05177 whole entry): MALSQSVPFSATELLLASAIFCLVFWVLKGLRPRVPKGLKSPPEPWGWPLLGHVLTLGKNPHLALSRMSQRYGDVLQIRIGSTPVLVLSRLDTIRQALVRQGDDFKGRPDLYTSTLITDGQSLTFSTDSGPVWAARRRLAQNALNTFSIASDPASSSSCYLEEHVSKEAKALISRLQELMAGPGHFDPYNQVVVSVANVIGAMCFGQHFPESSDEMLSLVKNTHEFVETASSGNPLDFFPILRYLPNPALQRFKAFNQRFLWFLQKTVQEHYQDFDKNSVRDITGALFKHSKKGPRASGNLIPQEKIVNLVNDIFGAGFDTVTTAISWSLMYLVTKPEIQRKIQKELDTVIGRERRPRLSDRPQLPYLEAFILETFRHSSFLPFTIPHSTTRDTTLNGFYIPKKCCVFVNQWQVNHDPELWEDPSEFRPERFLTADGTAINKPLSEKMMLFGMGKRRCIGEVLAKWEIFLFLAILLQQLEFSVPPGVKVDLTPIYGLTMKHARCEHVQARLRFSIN

[7] = biological target: T5, Alpha-1D adrenergic receptor (Homo sapiens, UniProt P25100); assay: Agonist activity at human adrenergic Alpha-1D receptor expressed in CHO cells assessed as calcium mobilization by FLIPR; type: functional, cell-based; outline: as §2
T5 sequence (P25100 whole entry): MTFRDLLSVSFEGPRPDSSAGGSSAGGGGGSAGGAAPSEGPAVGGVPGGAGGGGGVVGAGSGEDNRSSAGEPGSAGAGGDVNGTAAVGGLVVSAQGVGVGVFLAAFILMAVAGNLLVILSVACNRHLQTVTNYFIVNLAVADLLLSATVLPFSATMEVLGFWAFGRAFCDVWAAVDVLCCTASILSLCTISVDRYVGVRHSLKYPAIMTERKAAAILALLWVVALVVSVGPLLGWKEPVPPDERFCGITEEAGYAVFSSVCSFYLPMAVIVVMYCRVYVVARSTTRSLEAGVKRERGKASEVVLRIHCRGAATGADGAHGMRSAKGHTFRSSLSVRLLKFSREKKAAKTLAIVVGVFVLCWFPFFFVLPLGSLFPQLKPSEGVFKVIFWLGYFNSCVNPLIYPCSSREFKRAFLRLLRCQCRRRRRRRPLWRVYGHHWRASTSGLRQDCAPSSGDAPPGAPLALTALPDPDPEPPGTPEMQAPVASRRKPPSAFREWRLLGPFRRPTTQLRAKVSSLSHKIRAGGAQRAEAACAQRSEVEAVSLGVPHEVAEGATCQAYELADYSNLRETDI

[8] = biological target: Voltage-gated inwardly rectifying potassium channel KCNH2 (Homo sapiens, UniProt Q12809); assay: Inhibition of human ERG up to 22 uM
[9] = biological target: CYP3A4 (Homo sapiens, UniProt P08684); assay: Inhibition of CYP3A4 at 3 uM; type: ADME
[10] = Intrinsic clearance in human liver microsomes; type: ADME, Microsome
[11] = Lipophilicity, log D at pH 7.4; settings: buffer
[12] = biological target: CYP2D6 (Homo sapiens, UniProt P10635); assay: Inhibition of CYP2D6 at 3 uM; type: ADME
[13] = Apparent permeability from basolateral to apical side of MDCK cells expressing MDR1; type: ADME, cell-based, Canis lupus familiaris; settings: dog, MDCK-MDR1; outline: as §1

CYP2D6, sequence (P10635 whole entry): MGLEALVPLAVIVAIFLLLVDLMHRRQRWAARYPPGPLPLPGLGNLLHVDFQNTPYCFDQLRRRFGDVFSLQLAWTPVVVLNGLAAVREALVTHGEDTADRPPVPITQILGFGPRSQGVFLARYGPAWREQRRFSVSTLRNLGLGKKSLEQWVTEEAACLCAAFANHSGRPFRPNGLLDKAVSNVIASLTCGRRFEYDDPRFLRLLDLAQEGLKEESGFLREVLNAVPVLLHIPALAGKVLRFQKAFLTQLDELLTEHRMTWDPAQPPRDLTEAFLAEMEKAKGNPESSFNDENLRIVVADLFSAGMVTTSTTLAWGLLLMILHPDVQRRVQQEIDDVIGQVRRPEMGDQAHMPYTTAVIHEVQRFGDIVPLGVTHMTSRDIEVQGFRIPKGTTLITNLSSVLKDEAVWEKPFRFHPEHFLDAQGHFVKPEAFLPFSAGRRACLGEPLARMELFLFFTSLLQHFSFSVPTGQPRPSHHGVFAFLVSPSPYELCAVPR
Voltage-gated inwardly rectifying potassium channel KCNH2, sequence (Q12809 whole entry): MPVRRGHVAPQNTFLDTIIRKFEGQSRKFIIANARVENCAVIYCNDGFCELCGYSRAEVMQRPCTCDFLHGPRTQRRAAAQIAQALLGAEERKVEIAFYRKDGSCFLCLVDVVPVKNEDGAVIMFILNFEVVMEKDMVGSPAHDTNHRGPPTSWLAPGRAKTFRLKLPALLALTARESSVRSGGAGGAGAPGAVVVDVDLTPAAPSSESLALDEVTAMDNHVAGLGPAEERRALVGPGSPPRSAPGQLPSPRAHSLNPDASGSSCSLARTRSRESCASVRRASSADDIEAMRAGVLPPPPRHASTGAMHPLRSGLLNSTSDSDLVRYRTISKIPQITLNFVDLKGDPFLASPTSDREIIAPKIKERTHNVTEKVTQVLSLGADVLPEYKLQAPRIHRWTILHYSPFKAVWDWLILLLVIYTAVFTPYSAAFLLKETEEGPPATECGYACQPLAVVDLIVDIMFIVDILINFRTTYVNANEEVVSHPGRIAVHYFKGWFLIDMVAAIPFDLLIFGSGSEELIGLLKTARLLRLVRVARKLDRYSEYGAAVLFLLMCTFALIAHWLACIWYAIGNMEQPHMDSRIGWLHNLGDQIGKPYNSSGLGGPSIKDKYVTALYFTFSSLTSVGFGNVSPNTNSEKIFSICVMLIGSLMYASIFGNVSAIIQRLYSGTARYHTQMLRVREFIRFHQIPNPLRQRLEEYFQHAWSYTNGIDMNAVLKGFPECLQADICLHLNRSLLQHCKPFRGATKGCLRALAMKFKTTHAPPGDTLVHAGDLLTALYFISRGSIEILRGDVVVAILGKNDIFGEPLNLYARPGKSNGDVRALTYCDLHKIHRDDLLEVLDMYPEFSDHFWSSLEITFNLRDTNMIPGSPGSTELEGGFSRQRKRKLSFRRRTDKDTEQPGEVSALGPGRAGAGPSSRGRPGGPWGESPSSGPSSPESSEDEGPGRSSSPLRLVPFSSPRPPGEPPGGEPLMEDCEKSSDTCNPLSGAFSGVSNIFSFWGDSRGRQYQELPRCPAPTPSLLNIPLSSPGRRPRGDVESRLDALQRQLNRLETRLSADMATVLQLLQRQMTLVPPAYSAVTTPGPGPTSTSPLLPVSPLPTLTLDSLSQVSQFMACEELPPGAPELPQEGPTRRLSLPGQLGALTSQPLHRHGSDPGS
CYP3A4, sequence (P08684 whole entry): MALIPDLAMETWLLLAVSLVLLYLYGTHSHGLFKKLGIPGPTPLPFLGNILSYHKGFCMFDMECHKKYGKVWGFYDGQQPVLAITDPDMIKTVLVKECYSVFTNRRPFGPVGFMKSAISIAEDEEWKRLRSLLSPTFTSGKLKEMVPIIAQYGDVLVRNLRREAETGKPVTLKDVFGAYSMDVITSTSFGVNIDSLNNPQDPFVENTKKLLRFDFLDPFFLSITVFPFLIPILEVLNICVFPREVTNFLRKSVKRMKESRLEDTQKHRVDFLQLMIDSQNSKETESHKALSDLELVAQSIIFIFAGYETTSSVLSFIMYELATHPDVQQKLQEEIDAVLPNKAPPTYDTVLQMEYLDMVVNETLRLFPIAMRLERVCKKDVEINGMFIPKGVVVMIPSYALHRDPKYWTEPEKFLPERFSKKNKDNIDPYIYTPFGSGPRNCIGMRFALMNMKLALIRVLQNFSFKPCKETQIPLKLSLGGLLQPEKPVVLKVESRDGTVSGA
CYP2C9, sequence (P11712 whole entry): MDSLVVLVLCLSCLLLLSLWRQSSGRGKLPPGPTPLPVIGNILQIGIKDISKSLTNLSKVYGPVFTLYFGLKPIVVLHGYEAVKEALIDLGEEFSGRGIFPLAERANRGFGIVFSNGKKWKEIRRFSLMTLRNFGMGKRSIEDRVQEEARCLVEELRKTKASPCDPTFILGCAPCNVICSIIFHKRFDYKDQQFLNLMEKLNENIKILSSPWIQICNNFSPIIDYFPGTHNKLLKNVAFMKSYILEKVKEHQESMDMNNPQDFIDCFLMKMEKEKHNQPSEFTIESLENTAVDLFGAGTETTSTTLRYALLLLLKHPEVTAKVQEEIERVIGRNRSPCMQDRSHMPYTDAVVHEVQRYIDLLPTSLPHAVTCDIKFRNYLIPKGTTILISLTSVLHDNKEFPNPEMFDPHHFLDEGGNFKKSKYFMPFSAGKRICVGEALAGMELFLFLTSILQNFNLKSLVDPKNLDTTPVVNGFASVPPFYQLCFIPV

Fc1ccc(-c2cncnc2)c(C2Cc3nccn3C2)c1 (stereo not drawn) showed a pEC50 [1] of 9.00, a pKi [2] of less than 5.56 and an inhibition at 3 µM [3] of less than 10%. The Papp A→B [4] was 34 ×10⁻⁶ cm/s, the pEC50 [5] was less than 5.00 and the inhibition at 3 µM [6] was less than 10%. For the same compound, the pEC50 [7] was less than 5.59, the “inhibition (INH)” value [8] was “Not Active” and the inhibition at 3 µM [9] was less than 10%. The microsomal CLint [10] was less than 8 µL/min/mg, the logD [11] was 1.3 and the inhibition at 3 µM [12] was less than 10%. It also gave a Papp B→A [13] of 39 ×10⁻⁶ cm/s.
